According to ChEMBL document CHEMBL4330069, “Boosting the efficacy of anti-MRSA β-lactam antibiotics via an easily accessible, non-cytotoxic and orally bioavailable FtsZ inhibitor” (Eur J Med Chem, 2019):
≈ marks a conversion by molar mass, not a printed value.

Assays:
[1] = tested on: Staphylococcus aureus; experiment: Synergistic antibacterial activity against multidrug-resistant Staphylococcus aureus isolate 256 in presence of methicillin by broth microdilution assay; assay type: functional
In short: (§1)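 CLSI broth microdilution on clinical MRSA isolates. MICs were measured for the β-lactam alone, the test agent alone and the two combined. Compounds were dissolved in DMSO, and growth inhibition was scored by eye. FIC index is the sum, over both agents, of MIC in combination divided by MIC alone. An FIC index ≤0.5 was taken as synergy.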

[2] = tested on: Staphylococcus aureus; experiment: Synergistic antibacterial activity against multidrug-resistant Staphylococcus aureus isolate 200 in presence of methicillin by broth microdilution assay; assay type: functional
In short: (§2)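 Clinical MRSA isolate panel; compound and β-lactam tested alone and in combination by CLSI broth microdilution, compounds dissolved in DMSO, growth inhibition scored by eye, run in duplicate. FIC index = FIC(compound) + FIC(drug), each the MIC in combination divided by the MIC alone; an index ≤ 0.5 was called synergy.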

[3] = tested on: Staphylococcus aureus; experiment: Synergistic antibacterial activity against multidrug-resistant Staphylococcus aureus isolate 254 assessed as fractional Inhibitory concentration index in presence of cefuroxime by broth microdilution assay; assay type: functional
[4] = tested on: Staphylococcus aureus; experiment: Synergistic antibacterial activity against multidrug-resistant Staphylococcus aureus isolate 2919 in presence of amoxicillin by broth microdilution assay; assay type: functional; in short: as §1
[5] = tested on: Staphylococcus aureus; experiment: Synergistic antibacterial activity against multidrug-resistant Staphylococcus aureus isolate 3411 in presence of cefuroxime by broth microdilution assay; assay type: functional
[6] = tested on: Staphylococcus aureus; experiment: Synergistic antibacterial activity against multidrug-resistant Staphylococcus aureus isolate 3332 in presence of methicillin by broth microdilution assay; assay type: functional; in short: as §1
[7] = tested on: Staphylococcus aureus; experiment: Synergistic antibacterial activity against multidrug-resistant Staphylococcus aureus isolate 757 in presence of cloxacillin by broth microdilution assay; assay type: functional
[8] = tested on: Staphylococcus aureus; experiment: Synergistic antibacterial activity against multidrug-resistant Staphylococcus aureus isolate 2516 in presence of cefuroxime by broth microdilution assay; assay type: functional; in short: as §1
[9] = tested on: Staphylococcus aureus; experiment: Synergistic antibacterial activity against multidrug-resistant Staphylococcus aureus isolate 774 in presence of meropenem by broth microdilution assay; assay type: functional
[10] = tested on: Staphylococcus aureus; experiment: Synergistic antibacterial activity against multidrug-resistant Staphylococcus aureus isolate 1449 in presence of meropenem by broth microdilution assay; assay type: functional; in short: as §2
[11] = tested on: Staphylococcus aureus; experiment: Synergistic antibacterial activity against multidrug-resistant Staphylococcus aureus isolate 2728 in presence of cefuroxime by broth microdilution assay; assay type: functional; in short: as §1
[12] = tested on: Staphylococcus aureus; experiment: Synergistic antibacterial activity against multidrug-resistant Staphylococcus aureus isolate 2224 assessed as fractional Inhibitory concentration index in presence of amoxicillin by broth microdilution assay; assay type: functional
In short: (§3)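 CLSI broth microdilution run on clinical MRSA isolates with each β-lactam alone, the test agent alone, and the two combined; agents dissolved in DMSO. Growth inhibition was read by eye. FIC index = FIC(compound) + FIC(β-lactam), where each FIC is the MIC in combination divided by the MIC alone. An index ≤0.5 was taken as synergy.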

[13] = tested on: Staphylococcus aureus; experiment: Synergistic antibacterial activity against multidrug-resistant Staphylococcus aureus isolate 3580 in presence of methicillin by broth microdilution assay; assay type: functional
[14] = Tmax in Sprague-Dawley rat at 50 mg/kg, po by UPLC-MS/MS analysis; assay type: ADME, organism-based; details: in vivo
[15] = tested on: Staphylococcus aureus; experiment: Synergistic antibacterial activity against multidrug-resistant Staphylococcus aureus isolate 1402 assessed as fractional Inhibitory concentration index in presence of methicillin by broth microdilution assay; assay type: functional; in short: as §3
[16] = tested on: Staphylococcus aureus; experiment: Synergistic antibacterial activity against multidrug-resistant Staphylococcus aureus isolate 3332 assessed as fractional Inhibitory concentration index in presence of amoxicillin by broth microdilution assay; assay type: functional
[17] = tested on: Staphylococcus aureus; experiment: Synergistic antibacterial activity against multidrug-resistant Staphylococcus aureus isolate 2728 assessed as fractional Inhibitory concentration index in presence of meropenem by broth microdilution assay; assay type: functional
[18] = tested on: Staphylococcus aureus; experiment: Synergistic antibacterial activity against multidrug-resistant Staphylococcus aureus isolate 2973 in presence of cefuroxime by broth microdilution assay; assay type: functional; in short: as §1
[19] = tested on: Staphylococcus aureus; experiment: Synergistic antibacterial activity against multidrug-resistant Staphylococcus aureus isolate 757 assessed as fractional Inhibitory concentration index in presence of cefuroxime by broth microdilution assay; assay type: functional
[20] = tested on: Staphylococcus aureus; experiment: Synergistic antibacterial activity against multidrug-resistant Staphylococcus aureus isolate 231 assessed as fractional Inhibitory concentration index in presence of meropenem by broth microdilution assay; assay type: functional; in short: as §3
[21] = tested on: Staphylococcus aureus; experiment: Synergistic antibacterial activity against multidrug-resistant Staphylococcus aureus isolate 2728 assessed as fractional Inhibitory concentration index in presence of amoxicillin by broth microdilution assay; assay type: functional
[22] = tested on: Staphylococcus aureus; experiment: Synergistic antibacterial activity against multidrug-resistant Staphylococcus aureus isolate 2490 in presence of cefuroxime by broth microdilution assay; assay type: functional; in short: as §2
[23] = tested on: Staphylococcus aureus; experiment: Synergistic antibacterial activity against multidrug-resistant Staphylococcus aureus isolate 3267 in presence of methicillin by broth microdilution assay; assay type: functional; in short: as §1
[24] = tested on: Staphylococcus aureus; experiment: Synergistic antibacterial activity against multidrug-resistant Staphylococcus aureus isolate 2224 in presence of amoxicillin by broth microdilution assay; assay type: functional; in short: as §2
[25] = tested on: Staphylococcus aureus; experiment: Antibacterial activity against multidrug-resistant Staphylococcus aureus isolate 417 by broth microdilution assay; assay type: functional
In short: (§4)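 Broth microdilution MIC per CLSI guidelines against clinical MRSA isolates, for β-lactams and test compound alone and in combination. Compounds were dissolved in DMSO. Growth was read by eye, in duplicate. FIC index = FIC(compound) + FIC(drug); synergy defined as FIC index ≤0.5.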

[26] = tested on: Staphylococcus aureus; experiment: Synergistic antibacterial activity against multidrug-resistant Staphylococcus aureus isolate 3589 assessed as fractional Inhibitory concentration index in presence of methicillin by broth microdilution assay; assay type: functional
[27] = tested on: Staphylococcus aureus; experiment: Synergistic antibacterial activity against multidrug-resistant Staphylococcus aureus isolate 2901 assessed as fractional Inhibitory concentration index in presence of cefuroxime by broth microdilution assay; assay type: functional
[28] = tested on: Staphylococcus aureus; experiment: Antibacterial activity against multidrug-resistant Staphylococcus aureus isolate 2516 by broth microdilution assay; assay type: functional; in short: as §4
[29] = tested on: Staphylococcus aureus; experiment: Synergistic antibacterial activity against multidrug-resistant Staphylococcus aureus isolate 3332 in presence of cloxacillin by broth microdilution assay; assay type: functional; in short: as §1
[30] = tested on: Staphylococcus aureus; experiment: Antibacterial activity against multidrug-resistant Staphylococcus aureus isolate 774 by broth microdilution assay; assay type: functional; in short: as §4
[31] = tested on: Staphylococcus aureus; experiment: Antibacterial activity against multidrug-resistant Staphylococcus aureus isolate 3411 by broth microdilution assay; assay type: functional; in short: as §4
[32] = tested on: Staphylococcus aureus; experiment: Synergistic antibacterial activity against multidrug-resistant Staphylococcus aureus isolate 2919 in presence of methicillin by broth microdilution assay; assay type: functional; in short: as §1
[33] = tested on: Staphylococcus aureus; experiment: Synergistic antibacterial activity against multidrug-resistant Staphylococcus aureus isolate 2728 assessed as fractional Inhibitory concentration index in presence of cloxacillin by broth microdilution assay; assay type: functional
[34] = tested on: Staphylococcus aureus; experiment: Synergistic antibacterial activity against multidrug-resistant Staphylococcus aureus isolate 1749 in presence of methicillin by broth microdilution assay; assay type: functional; in short: as §2
[35] = tested on: Staphylococcus aureus; experiment: Synergistic antibacterial activity against multidrug-resistant Staphylococcus aureus isolate 3411 assessed as fractional Inhibitory concentration index in presence of amoxicillin by broth microdilution assay; assay type: functional
[36] = tested on: Staphylococcus aureus; experiment: Synergistic antibacterial activity against multidrug-resistant Staphylococcus aureus isolate 2224 in presence of meropenem by broth microdilution assay; assay type: functional; in short: as §2
[37] = tested on: Staphylococcus aureus; experiment: Antibacterial activity against multidrug-resistant Staphylococcus aureus isolate 3589 by broth microdilution assay; assay type: functional; in short: as §4
[38] = tested on: Staphylococcus aureus; experiment: Synergistic antibacterial activity against multidrug-resistant Staphylococcus aureus isolate 3411 in presence of meropenem by broth microdilution assay; assay type: functional
[39] = tested on: Staphylococcus aureus; experiment: Synergistic antibacterial activity against multidrug-resistant Staphylococcus aureus isolate 256 in presence of cefuroxime by broth microdilution assay; assay type: functional; in short: as §1
[40] = tested on: Staphylococcus aureus; experiment: Synergistic antibacterial activity against multidrug-resistant Staphylococcus aureus isolate 3580 in presence of meropenem by broth microdilution assay; assay type: functional

CCCCCCCCCNc1ccc(F)c(C(N)=O)c1F
MIC [1]: 4 µg/mL | MIC [2]: 4 µg/mL | fractional inhibitory concentration index (FICI) [3]: 0.3 | MIC [4]: 8 µg/mL | MIC [5]: 2 µg/mL | MIC [6]: 4 µg/mL | MIC [7]: 1 µg/mL | MIC [8]: 2 µg/mL | MIC [9]: 4 µg/mL | MIC [10]: 4 µg/mL | MIC [11]: 2 µg/mL | fractional inhibitory concentration index (FICI) [12]: 0.2 | MIC [13]: 2 µg/mL | Tmax [14]: 2 h | fractional inhibitory concentration index (FICI) [15]: 0.6 | fractional inhibitory concentration index (FICI) [16]: 0.6 | fractional inhibitory concentration index (FICI) [17]: 2 | MIC [18]: 4 µg/mL | fractional inhibitory concentration index (FICI) [19]: 0.1 | fractional inhibitory concentration index (FICI) [20]: 0.6 | fractional inhibitory concentration index (FICI) [21]: 0.1 | MIC [22]: 2 µg/mL | MIC [23]: 4 µg/mL | MIC [24]: 64 µg/mL | MIC [25]: 32 µg/mL (≈ 107 µM) | fractional inhibitory concentration index (FICI) [26]: 0.5 | fractional inhibitory concentration index (FICI) [27]: 0.1 | MIC [28]: 32 µg/mL (≈ 107 µM) | MIC [29]: 2 µg/mL | MIC [30]: 512 µg/mL (≈ 1720 µM) | MIC [31]: 2 µg/mL (≈ 6.7 µM) | MIC [32]: 4 µg/mL | fractional inhibitory concentration index (FICI) [33]: 1 | MIC [34]: 2 µg/mL | fractional inhibitory concentration index (FICI) [35]: 2 | MIC [36]: 8 µg/mL | MIC [37]: 8 µg/mL (≈ 26.8 µM) | MIC [38]: 4 µg/mL | MIC [39]: 2 µg/mL | MIC [40]: 8 µg/mL
